pIC50: −log10 of the molar value. Calls of active or inactive are those of the source. The rule behind the calls is not given here.
Experiments:
[1] = target: Dipeptidyl peptidase 2 (Rattus norvegicus, UniProt Q9EPB1); experiment: Inhibition of rat kidney DPP2 after 60 mins
Summary of the method: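 Rat kidney DPP-2, partially purified, preincubated with compound (DMSO) for 20 min at room temperature in […] buffer pH 5.5. Reaction started with H-Lys-Ala-pNA, added at 1 mmol/L, and run 60 min at 37 °C. A405 read at start and end against substrate-only and no-compound wells. IC50 from concentration-response curves, mean with 95% CI (n = 3).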

[2] = target: Dipeptidyl peptidase 9 (Homo sapiens, UniProt Q86TI2); experiment: Inhibition of FLAG-tagged human DPP9 expressed in human 293F cells after 90 mins; type: cell-based
Chain of Dipeptidyl peptidase 9 (Q86TI2 whole entry): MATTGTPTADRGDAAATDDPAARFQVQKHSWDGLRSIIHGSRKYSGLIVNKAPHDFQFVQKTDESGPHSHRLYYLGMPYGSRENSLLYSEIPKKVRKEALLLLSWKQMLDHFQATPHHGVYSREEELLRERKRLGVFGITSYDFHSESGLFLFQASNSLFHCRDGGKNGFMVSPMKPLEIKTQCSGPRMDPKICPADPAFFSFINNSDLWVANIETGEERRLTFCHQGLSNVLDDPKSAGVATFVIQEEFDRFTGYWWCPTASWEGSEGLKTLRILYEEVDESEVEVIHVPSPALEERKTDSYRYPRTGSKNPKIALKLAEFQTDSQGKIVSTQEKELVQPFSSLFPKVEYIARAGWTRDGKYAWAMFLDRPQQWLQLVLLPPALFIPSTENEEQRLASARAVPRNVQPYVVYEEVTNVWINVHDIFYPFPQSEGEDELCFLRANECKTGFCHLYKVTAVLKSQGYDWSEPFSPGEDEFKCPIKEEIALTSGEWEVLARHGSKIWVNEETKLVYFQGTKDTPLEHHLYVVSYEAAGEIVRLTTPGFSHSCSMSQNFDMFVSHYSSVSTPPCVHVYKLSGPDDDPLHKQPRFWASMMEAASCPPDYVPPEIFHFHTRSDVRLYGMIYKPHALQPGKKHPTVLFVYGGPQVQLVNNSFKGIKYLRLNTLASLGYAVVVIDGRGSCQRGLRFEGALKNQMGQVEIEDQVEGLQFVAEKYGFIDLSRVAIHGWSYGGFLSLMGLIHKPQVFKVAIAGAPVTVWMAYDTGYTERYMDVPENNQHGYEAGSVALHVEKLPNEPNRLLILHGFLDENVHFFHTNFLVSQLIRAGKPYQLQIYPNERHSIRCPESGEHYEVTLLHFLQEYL

[3] = target: Dipeptidyl peptidase 8 (Homo sapiens, UniProt Q6V1X1); experiment: Inhibition of FLAG-tagged human DPP8 expressed in human 293F cells after 90 mins; type: cell-based
Chain of Dipeptidyl peptidase 8 (Q6V1X1 whole entry): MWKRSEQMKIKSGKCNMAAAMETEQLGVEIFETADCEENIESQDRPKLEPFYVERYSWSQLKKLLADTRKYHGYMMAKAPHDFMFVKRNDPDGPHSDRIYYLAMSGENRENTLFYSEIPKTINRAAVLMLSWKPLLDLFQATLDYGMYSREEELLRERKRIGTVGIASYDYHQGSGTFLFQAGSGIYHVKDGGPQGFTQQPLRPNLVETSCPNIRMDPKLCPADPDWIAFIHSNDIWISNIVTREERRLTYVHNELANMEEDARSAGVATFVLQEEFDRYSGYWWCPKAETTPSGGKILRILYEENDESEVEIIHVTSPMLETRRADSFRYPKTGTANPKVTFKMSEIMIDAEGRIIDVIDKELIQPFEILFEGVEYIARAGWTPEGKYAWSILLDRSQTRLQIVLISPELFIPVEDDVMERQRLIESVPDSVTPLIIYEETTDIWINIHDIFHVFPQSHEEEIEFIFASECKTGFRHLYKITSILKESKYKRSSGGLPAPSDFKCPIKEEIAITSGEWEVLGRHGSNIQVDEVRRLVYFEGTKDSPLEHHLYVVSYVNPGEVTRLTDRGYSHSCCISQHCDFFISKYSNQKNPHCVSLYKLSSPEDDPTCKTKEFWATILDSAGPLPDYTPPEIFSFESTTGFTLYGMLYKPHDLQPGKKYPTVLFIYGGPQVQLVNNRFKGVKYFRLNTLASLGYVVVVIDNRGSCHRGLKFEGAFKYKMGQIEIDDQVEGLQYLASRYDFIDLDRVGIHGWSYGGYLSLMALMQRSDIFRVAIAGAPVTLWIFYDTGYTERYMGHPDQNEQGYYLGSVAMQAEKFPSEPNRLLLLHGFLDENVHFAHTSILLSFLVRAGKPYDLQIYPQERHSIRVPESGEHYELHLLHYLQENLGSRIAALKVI

[4] = Solubility of the compound at pH 1.2 after 2 hrs; type: physicochemical; settings: buffer
Summary of the method: (§1)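 Thermodynamic solubility in Japanese Pharmacopoeia 15th ed. first fluid (pH 1.2) or second fluid (pH 6.8), incubated 2 h at 37 °C. Precipitate removed by filtration and filtrate quantified by HPLC.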

[5] = Metabolic stability in rat liver microsomes assessed as compound remaining at 1 uM after 20 mins relative to basal level; type: ADME, Microsome; settings: read-out: Stability
Summary of the method: (§2)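 Rat, dog or human hepatic microsomes ([…] final) mixed on ice with 1 μmol/L compound. Reaction started with NADPH and run 20 min at 37 °C, then stopped with ice-cold acetonitrile. Zero-time controls stopped before compound addition. Supernatant analysed by HPLC-UV. Result given as % remaining.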

[6] = Bioavailability in dog at 0.1 mg/kg, iv and 1 mg/kg, po; type: ADME, organism-based, Canis lupus familiaris; settings: in vivo
Summary of the method: (§3)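 Single doses to rats (n = 3) and dogs (n = 4), intravenous 0.1 mg/kg and oral 1.0 mg/kg. Plasma obtained from serial blood samples and deproteinized with acetonitrile containing an internal standard. Supernatant diluted with 0.01 mol/L ammonium acetate. Drug quantified by LC/MS/MS. Values given as mean ± deviation.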

[7] = Metabolic stability in dog liver microsomes assessed as compound remaining at 1 uM after 20 mins relative to basal level; type: ADME, Canis lupus familiaris, Microsome; settings: read-out: Stability; summary of the method: as §2
[8] = Metabolic stability in human liver microsomes assessed as compound remaining at 1 uM after 20 mins relative to basal level; type: ADME, Microsome; settings: read-out: Stability; summary of the method: as §2
[9] = Half life in rat at 1 mg/kg, po; type: ADME, organism-based; design: dose 1 mg/kg, route oral; settings: in vivo; summary of the method: as §3
[10] = tested on: Rattus norvegicus; experiment: Antidiabetic activity in po dosed fatty Wistar rat assessed as reduction of blood glucose excursion administered 60 mins before glucose challenge by oral glucose tolerance test; type: functional, organism-based
Summary of the method: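 Female Wistar fatty rats, 13 weeks old, fasted overnight and grouped by plasma glucose and body weight (n = 6). Oral vehicle (0.5% methylcellulose) or 0.03, 0.1, 0.3 and 1 mg/kg as free base of the monohydrate. Oral glucose 1 g/kg given 1 h later. Tail-vein blood taken at 0, 10, 30 and 60 min. Plasma glucose measured enzymatically and insulin by ELISA.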

[11] = Bioavailability in rat at 0.1 mg/kg, iv and 1 mg/kg, po; type: ADME, organism-based; settings: in vivo; summary of the method: as §3
[12] = species: Canis familiaris; settings: Canis lupus familiaris; Plasma; 0.5 mg/kg
[13] = Solubility of the compound at pH 6.8 after 2 hrs; type: physicochemical; settings: buffer; summary of the method: as §1
[14] = Half life in dog at 1 mg/kg, po; type: ADME, organism-based, Canis lupus familiaris; design: dose 1 mg/kg, route oral; settings: in vivo; summary of the method: as §3

Chain of Dipeptidyl peptidase 2 (Q9EPB1 whole entry): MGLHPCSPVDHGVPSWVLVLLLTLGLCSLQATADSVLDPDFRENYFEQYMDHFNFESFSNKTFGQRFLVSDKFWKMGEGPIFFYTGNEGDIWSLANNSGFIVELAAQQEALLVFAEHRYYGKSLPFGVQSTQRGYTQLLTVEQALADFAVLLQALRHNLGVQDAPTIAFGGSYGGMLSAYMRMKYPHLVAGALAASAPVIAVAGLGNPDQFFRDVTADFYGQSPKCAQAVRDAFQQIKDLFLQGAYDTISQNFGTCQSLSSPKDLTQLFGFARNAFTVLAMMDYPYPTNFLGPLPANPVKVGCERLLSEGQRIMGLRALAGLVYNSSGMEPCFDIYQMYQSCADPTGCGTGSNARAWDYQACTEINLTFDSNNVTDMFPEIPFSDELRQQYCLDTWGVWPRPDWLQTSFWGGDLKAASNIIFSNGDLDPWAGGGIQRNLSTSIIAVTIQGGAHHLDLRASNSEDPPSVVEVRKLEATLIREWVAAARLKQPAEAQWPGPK

pIC50 [1]	pIC50 [3]	SMILES	also measured
5.00		Cc1ccc(-c2c(CN)c(CC(C)(C)C)nc(C)c2C(=O)O)cc1	
4.96		CCCCc1nc(C)c(C(=O)O)c(-c2ccc(C)cc2)c1CN	
5.40		CCc1nc(CC(C)(C)C)c(CN)c(-c2ccc(C)cc2)c1C(=O)O	
4.30	< 4.52	Cc1ccc(-c2c(CC(=O)O)c(C)nc(CC(C)C)c2CN)cc1	pIC50 [2]: < 4.52
5.70		CCCc1nc(CC(C)(C)C)c(CN)c(-c2ccc(C)cc2)c1C(=O)O	
	< 4.00	Cc1ccc(-c2c(CC(=O)O)c(C)nc(CC(C)(C)C)c2CN)cc1	pIC50 [2]: < 4.00
5.96	< 4.52	Cc1ccc(-c2c(CCC(=O)O)c(C)nc(CC(C)C)c2CN)cc1	pIC50 [2]: < 4.52
5.80		Cc1ccc(-c2c(CN)c(CC(C)(C)C)nc(C(C)C)c2C(=O)O)cc1	
5.82		Cc1ccc(-c2c(CN)c(CC(C)(C)C)nc(CC(C)C)c2C(=O)O)cc1	
6.60		Cc1ccc(-c2c(CN)c(CC(C)(C)C)nc(Cc3ccccc3)c2C(=O)O)cc1	
5.25		Cc1ccc(-c2c(CN)c(CC(C)C)nc(C)c2C(=O)O)cc1	
< 4.00	< 4.00	CCc1nc(CC(C)(C)C)c(CN)c(-c2ccc(C)cc2)c1CC(=O)O.O	solubility at 2 h [4]: > 1000 µg/mL; remaining at 20 min, 1 µM [5]: 100%; bioavailability [6]: 88%; remaining at 20 min, 1 µM [7]: 96.8%; remaining at 20 min, 1 µM [8]: 100%; half-life [9]: 344 min; Activity [10]: Dose-dependent effect; bioavailability [11]: 53.3%; inhibition [12]: Active; solubility at 2 h [13]: 930 µg/mL; half-life [14]: 298 min
